Measurements reported in ChEMBL document CHEMBL3994631, “Design, synthesis, structure-activity relationship and mechanism of action studies of a series of 4-chloro-1-phthalazinyl hydrazones as a potent agent against Leishmania braziliensis” (Eur J Med Chem, 2017).
Calls of active or inactive are those of the source. The rule behind the calls is not given here.

Tests used:
Leishmania braziliensis [1] = test: Antileishmanial activity against Leishmania braziliensis MHOM/CO/87/UA301 promastigote forms isolated from infected Balb/c mouse assessed as parasite growth inhibition at 20 uM after 96 hrs by MTT assay relative to control; assay type: functional; conditions: MHOM/CO/87/UA301, 96 h, read-out: GI
Summary of the method: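 Promastigotes in LIT + 10% FBS at 2x10^6/mL exposed to a single 20 μM concentration for 96 h at 29 °C. MTT (1 mg/mL) added for 4 h in darkness, cells lysed with acidic isopropanol, read at 570 nm. Inhibition relative to untreated parasites; means of three independent experiments.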

[2] = Cytotoxicity against mouse BMDM assessed as reduction in cell viability after 48 hrs by MTT assay; assay type: cell-based; conditions: bone marrow-derived macrophages (BMDM), read-out: LC50
Summary of the method: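 Mouse bone-marrow macrophages (BMDM) were differentiated in L-929 conditioned medium and kept at 37 °C, 5% CO2, 90% humidity. Cells at 5×10^4 cells/mL were exposed to compounds at 10 to 100 µM for 48 h. Read-out was MTT reduction as a percentage of control cells. LC50 is the mean of three independent experiments.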

Leishmania braziliensis [3] = test: Potency index, ratio of miltefosine EC50 to compound EC50 for Leishmania braziliensis MHOM/CO/87/UA301 promastigote forms isolated from infected Balb/c mouse; assay type: functional
Leishmania braziliensis [4] = test: Antileishmanial activity against Leishmania braziliensis MHOM/CO/87/UA301 promastigote forms isolated from infected Balb/c mouse by neubauer chamber method; assay type: functional
Summary of the method: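 Promastigotes seeded at 1x10^6/mL in LIT medium at 29 °C with 0.1–10 μM compound. Growth followed daily by Neubauer chamber counting; three independent experiments per concentration. EC50 obtained by nonlinear regression of concentration–response data.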

Leishmania braziliensis [5] = test: Antileishmanial activity against Leishmania braziliensis MHOM/CO/87/UA301 amastigote forms infected in mouse BMDM after 96 hrs by Giemsa staining based assay; assay type: functional; conditions: MHOM/CO/87/UA301, BMDM
Summary of the method: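 BMDM mixed 1:10 with L. braziliensis promastigotes in DMEM + 10% FBS on glass coverslips, 18 h at 37 °C, 5% CO2. Medium then replaced with medium containing compound and incubated 96 h under the same conditions. Giemsa-stained macrophages counted for % total and % infected macrophages and amastigotes per macrophage; triplicate.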

[6] = Selectivity index, ratio of LC50 for mouse BMDM to EC50 for Leishmania braziliensis MHOM/CO/87/UA301 amastigote forms infected in mouse BMDM
Leishmania braziliensis [7] = test: Antileishmanial activity against Leishmania braziliensis MHOM/CO/87/UA301 amastigote forms infected in mouse BMDM assessed as induction of nitrite production after 48 hrs by Griess assay; assay type: functional
Summary of the method: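 Macrophages infected with L. braziliensis were incubated 48 h with compound at 0.08, 0.80 and 8.0 μM. Controls: untreated infected and uninfected macrophages, three wells each. Nitrite in supernatants measured by Griess reaction against a sodium nitrite standard (detection limit 1.56 μM). Triplicate; expressed as % of untreated infected macrophages.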

Leishmania braziliensis [8] = test: Cytotoxicity against Leishmania braziliensis MHOM/CO/87/UA301 promastigote forms assessed as cell death at 20 uM after 30 mins by MTT assay; conditions: 0.5 h
Summary of the method: (§1)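 10^6 promastigotes in 500 μL per well treated with 20 μM compound at 28 °C, with untreated wells for each time point; sampled between 30 and 180 min. Cells counted, then MTT added (50 μL of 5 mg/mL in PBS) for 4 h. Stopped with acidic isopropanol, read at 570 nm. Pmdh (%) taken relative to untreated parasites as 100%; triplicate.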

Leishmania braziliensis [9] = test: Inhibition of DHFR in Leishmania braziliensis MHOM/CO/87/UA301 promastigote forms assessed as growth inhibition at 0.5 uM after 72 hrs in presence of folinic acid by neubauer chamber method
Leishmania braziliensis [10] = test: Antileishmanial activity against Leishmania braziliensis MHOM/CO/87/UA301 promastigote forms isolated from infected Balb/c mouse assessed as induction of oxidative stress by measuring reduction in mitochondrial dehydrogenase activity at 20 uM by MTT assay; assay type: functional; conditions: TDE = time-dependent effect; summary of the method: as §1
Leishmania braziliensis [11] = test: Inhibition of CuZn-SOD in Leishmania braziliensis MHOM/CO/87/UA301 promastigote forms assessed as reduction in superoxide level at 0.012 to 1.2 uM after 30 mins by spectrophotometric based xanthine oxidase coupled enzyme assay
Summary of the method: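 Promastigotes (4 million in 500 μL) treated at 0.012, 0.12 and 1.2 μM, then pelleted. Sonicated in STE buffer pH 7.8 and centrifuged; protein measured by Bradford. SOD activity read as NBT reduction by superoxide from xanthine/xanthine oxidase (8.4 U) with EDTA, Na2CO3 and albumin. 30 min at 27 °C, CuCl2 added, A595 measured; controls without xanthine oxidase; triplicate.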

Leishmania braziliensis [12] = test: Ratio of EC50 for Leishmania braziliensis MHOM/CO/87/UA301 amastigote forms infected in mouse BMDM to EC50 for Leishmania braziliensis MHOM/CO/87/UA301 promastigote forms; assay type: functional
Leishmania braziliensis [13] = test: Inhibition of DHFR in Leishmania braziliensis MHOM/CO/87/UA301 promastigote forms assessed as growth inhibition at 10 uM after 72 hrs in presence of folinic acid by neubauer chamber method
Leishmania braziliensis [14] = test: Antileishmanial activity against Leishmania braziliensis MHOM/CO/87/UA301 promastigote forms isolated from infected Balb/c mouse assessed as induction of oxidative stress by measuring reduction in mitochondrial dehydrogenase activity at 20 uM after 30 to 180 mins by MTT assay; assay type: functional; summary of the method: as §1
Leishmania braziliensis [15] = test: Inhibition of DHFR in Leishmania braziliensis MHOM/CO/87/UA301 promastigote forms assessed as growth inhibition at 2 uM after 72 hrs in presence of folinic acid by neubauer chamber method

Row | SMILES | EC50 (Leishmania braziliensis [4]) | inhibition of growth at 20 µM (Leishmania braziliensis [1]) | also measured
1 | O=[N+]([O-])c1ccc(C=NNc2nnc(Cl)c3ccccc23)s1 | 3.2 µM | 11.5 to 88.5% | CC50 at 48 h [2]: < 10 µM; Ratio EC50 (Leishmania braziliensis [3]): 8
2 | O=[N+]([O-])c1ccc(C=NNc2nnc(Cl)c3ccccc23)o1 | 0.12 µM | 13.5 to 86.5% | EC50 (Leishmania braziliensis [5]): 0.59 µM; Selectivity Index [6]: 23.7; Activity (Leishmania braziliensis [7]): Dose-dependent effect; Activity (Leishmania braziliensis [8]): Non-Toxic; CC50 at 48 h [2]: 14 µM; inhibition (Leishmania braziliensis [9]): inactive; Activity (Leishmania braziliensis [10]): Tde; inhibition (Leishmania braziliensis [11]): inactive; Ratio EC50 (Leishmania braziliensis [3]): 208; Ratio EC50 (Leishmania braziliensis [12]): 4.9
3 | C/C(=N\Nc1nnc(Cl)c2ccccc12)c1cc(Cl)ccc1Cl | > 20 µM | 20% | –
4 | O=[N+]([O-])c1cccc(/C=N/Nc2nnc(Cl)c3ccccc23)c1 | > 20 µM | 10.6% | –
5 | C/C(=N\Nc1nnc(Cl)c2ccccc12)c1ccc(Br)cc1 | > 20 µM | 10.6% | –
6 | Clc1cccc(/C=N/Nc2nnc(Cl)c3ccccc23)c1 | > 20 µM | 7.03% | –
7 | Clc1nnc(N/N=C/c2cccc(Br)c2)c2ccccc12 | > 20 µM | 5.89% | –
8 | Oc1ccccc1/C=N\Nc1nnc(Cl)c2ccccc12 | > 20 µM | 33.9 to 64.2% | –
9 | C/C(=N\Nc1nnc(Cl)c2ccccc12)c1ccc([N+](=O)[O-])cc1 | > 20 µM | 19.1% | –
10 | CCCCCCCCCCCCCCCCOP(=O)([O-])OCC[N+](C)(C)C [MILTEFOSINE] | 20 to 25 µM | 67.8% | inhibition (Leishmania braziliensis [13]): inactive; CC50 at 48 h [2]: 125 µM; Activity (Leishmania braziliensis [14]): inactive
11 | Clc1nnc(N/N=C/c2ccccc2)c2ccccc12 | > 20 µM | 8.46% | –
12 | CN(Cc1cnc2nc(N)nc(N)c2n1)c1ccc(C(=O)N[C@@H](CCC(=O)O)C(=O)O)cc1 | – | – | inhibition (Leishmania braziliensis [15]): Active

Further lines, with some results ahead:

Row | EC50 (Leishmania braziliensis [4]) | SMILES | inhibition of growth at 20 µM (Leishmania braziliensis [1]) | also measured
13 | > 20 µM | Clc1nnc(NN=Cc2ccc(Br)cc2)c2ccccc12 | 17.2% | –
14 | > 20 µM | C/C(=N\Nc1nnc(Cl)c2ccccc12)c1cccc([N+](=O)[O-])c1 | 9.46% | –
15 | > 20 µM | Clc1ccc(C=NNc2nnc(Cl)c3ccccc23)cc1 | 16.8% | –
16 | < 20 µM | O=[N+]([O-])c1ccc(C=NNc2nnc(Cl)c3ccccc23)cc1 | 41.9 to 58.1% | –
17 | > 20 µM | Fc1ccc(/C=N/Nc2nnc(Cl)c3ccccc23)cc1 | 17.8% | –
18 | > 20 µM | COc1cc([N+](=O)[O-])ccc1/C=N/Nc1nnc(Cl)c2ccccc12 | 11.9% | –
19 | > 20 µM | C/C(=N\Nc1nnc(Cl)c2ccccc12)c1ccc(Cl)cc1Cl | 37.5% | –
20 | > 20 µM | C/C(=N\Nc1nnc(Cl)c2ccccc12)c1ccccc1 | 37% | –
21 | > 20 µM | C/C(=N\Nc1nnc(Cl)c2ccccc12)c1ccc(O)cc1 | 22.9% | –
22 | ≥ 20 µM | Clc1nnc(N/N=C/c2ccco2)c2ccccc12 | 40.9 to 59.1% | –
